From ChEMBL document CHEMBL4680339, “Synthesis and bioevaluation of N-(3,4,5-trimethoxyphenyl)-1H-pyrazolo[3,4-b]pyridin-3-amines as tubulin polymerization inhibitors with anti-angiogenic effects” (Bioorg Med Chem, 2021)
pIC50: −log10 of the molar value.

Assays:
A549 = assay: Antiproliferative activity against human A549 cells assessed as reduction in cell growth incubated for 72 hrs by MTT assay; assay type: functional, cell-based; settings: A549, 72 h
Outline: (§1)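 Log-phase cells seeded at 5 × 10³/well and grown 24 h, then exposed to graded compound concentrations for 72 h. MTT (5 mg/mL) added for 4 h; formazan dissolved in DMSO and absorbance read at 490 nm. IC50 calculated from growth inhibition; means ± SD of triplicate experiments.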

HeLa = assay: Antiproliferative activity against human HeLa cells assessed as reduction in cell growth incubated for 72 hrs by MTT assay; assay type: functional, cell-based; outline: as §1
HepG2 = assay: Antiproliferative activity against human HepG2 cells assessed as reduction in cell growth incubated for 72 hrs by MTT assay; assay type: functional, cell-based; settings: HepG2, 72 h; outline: as §1
MCF7 = assay: Antiproliferative activity against human MCF7 cells assessed as reduction in cell growth incubated for 72 hrs by MTT assay; assay type: functional, cell-based; settings: MCF7, 72 h; outline: as §1
HCT-116 = assay: Antiproliferative activity against human HCT-116 cells assessed as reduction in cell growth incubated for 72 hrs by MTT assay; assay type: functional, cell-based; settings: HCT-116, 72 h; outline: as §1
WI-38 = assay: Cytotoxicity against human WI-38 cells assessed as reduction in cell growth incubated for 72 hrs by MTT assay; assay type: cell-based; settings: WI-38, 72 h; outline: as §1
Sus scrofa = species on record: Sus scrofa; assay: (§2) Inhibition of pig brain tubulin polymerization by spectrophotometric method; assay type: tissue-based
Outline: (§3)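 Pig brain tubulin, purified by three assembly/disassembly cycles and phosphocellulose chromatography, mixed with compound at various concentrations. Buffer: PEM (100 mM PIPES, 1 mM MgCl₂, 1 mM EGTA) with 1 mM GTP and 5% glycerol. Polymerization followed at 37 °C by light scattering at 340 nm; plateau absorbance used for calculation.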

[1] = as §2; assay type: tissue-based, Sus scrofa; outline: as §3

| Structure (SMILES) | pIC50 (A549) | pIC50 (HeLa) | pIC50 (HepG2) | pIC50 (MCF7) | pIC50 (HCT-116) | pIC50 (WI-38) | inhibition (Sus scrofa) | pIC50 [1] |
| --- | --- | --- | --- | --- | --- | --- | --- | --- |
| COc1ccc2c(Nc3cc(OC)c(OC)c(OC)c3)nn(C3CCCC3)c2n1 | < 4.30 | 5.20 | < 4.30 | 4.65 | < 4.30 | 4.13 |  |  |
| COc1ccc2c(N(CCF)c3cc(OC)c(OC)c(OC)c3)n[nH]c2n1 | 6.70 | 7.92 | 5.24 | 6.99 | 6.92 | 4.78 | Dose-dependent effect | 4.25 |
| COc1ccc2c(N(Cc3ccccc3)c3cc(OC)c(OC)c(OC)c3)n[nH]c2n1 | < 4.30 | 5.50 | 5.13 | 4.99 | 5.47 | 5.78 |  |  |
| COCCN(c1cc(OC)c(OC)c(OC)c1)c1n[nH]c2nc(OC)ccc12 | 4.50 | 5.75 | < 4.30 | 5.76 | 5.44 | 4.51 |  |  |
